Assay results taken from ChEMBL document CHEMBL5653631, “A Potent and Selective ULK1 Inhibitor Suppresses Autophagy and Sensitizes Cancer Cells to Nutrient Stress” (iScience, 2018).
Blank lines part the entries; values can stand above or below the molecule they belong to.

Experiments:
[1] = target: Mitogen-activated protein kinase kinase kinase 9 (Homo sapiens) (UniProt P80192); assay: Inhibition of human recombinant MLK1 at 500 nM in presence of ATP by radiometric assay relative to control
[2] = target: Vascular endothelial growth factor receptor 2 (Homo sapiens) (UniProt P35968); assay: Inhibition of human recombinant KDR at 500 nM related to control ULK1
Vascular endothelial growth factor receptor 2 (Homo sapiens), sequence (P35968 whole entry): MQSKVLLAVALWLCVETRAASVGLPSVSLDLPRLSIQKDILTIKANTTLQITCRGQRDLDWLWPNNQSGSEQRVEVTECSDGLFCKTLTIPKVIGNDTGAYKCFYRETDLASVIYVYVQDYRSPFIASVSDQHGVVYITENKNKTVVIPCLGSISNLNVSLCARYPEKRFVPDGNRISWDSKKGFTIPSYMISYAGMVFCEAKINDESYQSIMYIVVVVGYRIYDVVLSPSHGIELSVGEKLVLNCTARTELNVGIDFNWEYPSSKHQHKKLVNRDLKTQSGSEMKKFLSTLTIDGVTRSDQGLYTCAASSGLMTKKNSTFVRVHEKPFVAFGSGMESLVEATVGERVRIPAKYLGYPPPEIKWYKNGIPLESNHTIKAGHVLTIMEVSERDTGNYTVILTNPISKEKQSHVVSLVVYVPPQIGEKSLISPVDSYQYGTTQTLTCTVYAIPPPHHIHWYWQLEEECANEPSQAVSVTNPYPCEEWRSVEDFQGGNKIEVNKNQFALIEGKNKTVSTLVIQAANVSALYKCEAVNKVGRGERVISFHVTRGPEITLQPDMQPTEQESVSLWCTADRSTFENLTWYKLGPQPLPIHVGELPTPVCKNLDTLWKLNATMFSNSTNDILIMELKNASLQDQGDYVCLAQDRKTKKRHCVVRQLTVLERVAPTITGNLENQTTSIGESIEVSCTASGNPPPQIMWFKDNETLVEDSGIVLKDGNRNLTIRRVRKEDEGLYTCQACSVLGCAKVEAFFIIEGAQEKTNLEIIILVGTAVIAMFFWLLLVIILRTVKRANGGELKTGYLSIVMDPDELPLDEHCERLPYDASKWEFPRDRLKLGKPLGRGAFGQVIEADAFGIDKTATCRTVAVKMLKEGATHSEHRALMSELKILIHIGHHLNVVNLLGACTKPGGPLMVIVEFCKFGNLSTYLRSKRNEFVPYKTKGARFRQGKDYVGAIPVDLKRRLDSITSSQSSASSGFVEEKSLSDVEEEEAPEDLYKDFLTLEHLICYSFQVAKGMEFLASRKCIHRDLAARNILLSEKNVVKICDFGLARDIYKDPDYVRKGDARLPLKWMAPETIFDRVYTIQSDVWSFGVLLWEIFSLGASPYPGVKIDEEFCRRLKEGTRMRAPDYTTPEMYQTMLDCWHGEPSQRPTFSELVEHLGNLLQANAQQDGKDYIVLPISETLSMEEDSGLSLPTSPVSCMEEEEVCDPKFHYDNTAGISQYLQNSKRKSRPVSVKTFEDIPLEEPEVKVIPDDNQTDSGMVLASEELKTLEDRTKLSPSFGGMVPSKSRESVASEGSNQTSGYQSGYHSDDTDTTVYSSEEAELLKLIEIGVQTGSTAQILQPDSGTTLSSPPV

[3] = target: Cyclin-dependent kinase 9 (Homo sapiens) (UniProt P50750); assay: Inhibition of human recombinant CDK9 at 500 nM related to control ULK1
Cyclin-dependent kinase 9 (Homo sapiens), sequence (P50750 whole entry, canonical isoform): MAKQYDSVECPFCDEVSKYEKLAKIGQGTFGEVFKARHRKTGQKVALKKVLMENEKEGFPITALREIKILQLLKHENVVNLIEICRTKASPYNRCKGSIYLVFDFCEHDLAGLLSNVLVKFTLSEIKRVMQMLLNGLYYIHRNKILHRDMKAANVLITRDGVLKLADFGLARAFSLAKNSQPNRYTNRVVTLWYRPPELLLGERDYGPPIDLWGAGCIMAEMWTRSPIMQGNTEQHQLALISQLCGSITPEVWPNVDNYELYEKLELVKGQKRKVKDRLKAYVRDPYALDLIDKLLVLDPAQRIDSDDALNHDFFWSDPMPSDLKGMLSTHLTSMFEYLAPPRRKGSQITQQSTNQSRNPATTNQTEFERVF

[4] = target: Casein kinase I isoform gamma-3 (Homo sapiens) (UniProt Q9Y6M4); assay: Inhibition of human recombinant CK1g3 at 500 nM related to control ULK1
Casein kinase I isoform gamma-3 (Homo sapiens), sequence (Q9Y6M4 whole entry, looked up, canonical isoform): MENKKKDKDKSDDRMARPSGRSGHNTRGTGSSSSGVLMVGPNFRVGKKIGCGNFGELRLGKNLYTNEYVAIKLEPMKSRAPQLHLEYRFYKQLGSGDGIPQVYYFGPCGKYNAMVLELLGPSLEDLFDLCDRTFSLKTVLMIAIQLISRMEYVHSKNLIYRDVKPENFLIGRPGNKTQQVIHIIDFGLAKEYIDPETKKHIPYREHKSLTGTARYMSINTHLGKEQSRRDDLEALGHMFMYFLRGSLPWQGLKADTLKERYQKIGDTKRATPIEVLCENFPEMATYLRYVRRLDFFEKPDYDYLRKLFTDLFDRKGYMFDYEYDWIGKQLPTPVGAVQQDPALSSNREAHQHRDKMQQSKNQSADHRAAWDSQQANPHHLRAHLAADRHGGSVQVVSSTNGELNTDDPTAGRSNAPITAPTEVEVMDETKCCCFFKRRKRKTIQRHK

[5] = target: Cyclin-dependent kinase 9 (Homo sapiens) (UniProt P50750); assay: Inhibition of human recombinant CDK9 at 500 nM in presence of ATP by radiometric assay relative to control
[6] = target: Tyrosine-protein kinase CSK (Homo sapiens) (UniProt P41240); assay: Inhibition of human recombinant CSK at 500 nM related to control ULK1
[7] = target: Cyclin-dependent kinase 2 (Homo sapiens) (UniProt P24941); assay: Inhibition of human recombinant CDK2 at 500 nM in presence of ATP by radiometric assay relative to control
[8] = target: STE20-like serine/threonine-protein kinase (Homo sapiens) (UniProt Q9H2G2); assay: Inhibition of human recombinant SLK at 15 nM related to control ULK1
STE20-like serine/threonine-protein kinase (Homo sapiens), sequence (Q9H2G2 whole entry, looked up): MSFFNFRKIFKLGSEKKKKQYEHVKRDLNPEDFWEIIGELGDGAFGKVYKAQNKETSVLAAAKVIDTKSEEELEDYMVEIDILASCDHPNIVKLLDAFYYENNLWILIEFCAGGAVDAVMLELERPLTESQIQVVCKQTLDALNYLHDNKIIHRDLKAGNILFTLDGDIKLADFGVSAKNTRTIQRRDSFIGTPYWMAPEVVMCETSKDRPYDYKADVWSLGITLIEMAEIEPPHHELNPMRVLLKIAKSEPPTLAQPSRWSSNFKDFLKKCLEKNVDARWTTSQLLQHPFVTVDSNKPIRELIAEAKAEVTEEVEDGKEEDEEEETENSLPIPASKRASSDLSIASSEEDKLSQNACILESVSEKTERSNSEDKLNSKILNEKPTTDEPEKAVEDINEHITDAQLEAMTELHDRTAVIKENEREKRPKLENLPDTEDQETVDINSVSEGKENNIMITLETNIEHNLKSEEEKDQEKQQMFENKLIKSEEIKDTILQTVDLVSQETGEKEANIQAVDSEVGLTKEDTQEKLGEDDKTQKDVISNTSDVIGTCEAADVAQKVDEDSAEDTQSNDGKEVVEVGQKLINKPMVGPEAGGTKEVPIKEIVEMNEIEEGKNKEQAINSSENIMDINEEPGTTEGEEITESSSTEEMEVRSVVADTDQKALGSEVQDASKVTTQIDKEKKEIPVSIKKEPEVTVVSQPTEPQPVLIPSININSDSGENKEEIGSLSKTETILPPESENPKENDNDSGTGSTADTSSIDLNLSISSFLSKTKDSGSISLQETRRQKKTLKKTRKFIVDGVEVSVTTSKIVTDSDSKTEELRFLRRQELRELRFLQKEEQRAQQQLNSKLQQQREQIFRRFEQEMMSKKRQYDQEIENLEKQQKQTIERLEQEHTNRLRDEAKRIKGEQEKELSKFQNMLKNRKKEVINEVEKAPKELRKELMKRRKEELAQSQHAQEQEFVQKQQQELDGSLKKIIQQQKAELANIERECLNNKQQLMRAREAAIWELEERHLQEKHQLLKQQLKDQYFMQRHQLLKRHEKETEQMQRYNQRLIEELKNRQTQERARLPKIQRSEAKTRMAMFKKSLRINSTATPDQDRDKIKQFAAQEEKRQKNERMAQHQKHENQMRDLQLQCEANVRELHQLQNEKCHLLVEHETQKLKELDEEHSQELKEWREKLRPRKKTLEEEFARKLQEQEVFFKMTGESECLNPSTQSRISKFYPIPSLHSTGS

[9] = target: G protein-coupled receptor kinase 6 (Homo sapiens) (UniProt P43250); assay: Inhibition of human recombinant GPRK6 at 15 nM related to control ULK1
[10] = target: Serine/threonine-protein kinase tousled-like 2 (Homo sapiens) (UniProt Q86UE8); assay: Inhibition of human recombinant TLK2 at 40 nM related to control ULK1
Serine/threonine-protein kinase tousled-like 2 (Homo sapiens), sequence (Q86UE8 whole entry, looked up): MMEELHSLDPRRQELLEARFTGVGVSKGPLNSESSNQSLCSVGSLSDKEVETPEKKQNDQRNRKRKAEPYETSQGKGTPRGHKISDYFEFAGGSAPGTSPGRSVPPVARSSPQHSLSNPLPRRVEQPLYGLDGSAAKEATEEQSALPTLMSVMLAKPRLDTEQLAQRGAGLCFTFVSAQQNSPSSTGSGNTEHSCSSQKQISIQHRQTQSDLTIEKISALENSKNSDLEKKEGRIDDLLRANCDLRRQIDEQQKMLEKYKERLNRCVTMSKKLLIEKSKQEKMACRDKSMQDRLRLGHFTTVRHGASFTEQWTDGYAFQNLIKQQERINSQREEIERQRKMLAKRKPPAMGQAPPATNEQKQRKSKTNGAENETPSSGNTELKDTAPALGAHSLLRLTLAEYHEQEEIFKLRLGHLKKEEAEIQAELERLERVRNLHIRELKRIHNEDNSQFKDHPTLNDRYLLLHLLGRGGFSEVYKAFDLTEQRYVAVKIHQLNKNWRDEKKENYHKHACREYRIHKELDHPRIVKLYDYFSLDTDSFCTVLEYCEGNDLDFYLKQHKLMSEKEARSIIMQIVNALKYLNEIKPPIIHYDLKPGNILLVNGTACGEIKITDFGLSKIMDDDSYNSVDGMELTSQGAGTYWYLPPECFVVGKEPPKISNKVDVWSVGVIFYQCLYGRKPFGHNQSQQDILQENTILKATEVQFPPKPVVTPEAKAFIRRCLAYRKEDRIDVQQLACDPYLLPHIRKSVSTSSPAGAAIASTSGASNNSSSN

[11] = target: T1, Mitogen-activated protein kinase 12 (Homo sapiens) (UniProt P53778); assay: Inhibition of human recombinant p38gamma at 40 nM related to control ULK1
T1 sequence (whole entry): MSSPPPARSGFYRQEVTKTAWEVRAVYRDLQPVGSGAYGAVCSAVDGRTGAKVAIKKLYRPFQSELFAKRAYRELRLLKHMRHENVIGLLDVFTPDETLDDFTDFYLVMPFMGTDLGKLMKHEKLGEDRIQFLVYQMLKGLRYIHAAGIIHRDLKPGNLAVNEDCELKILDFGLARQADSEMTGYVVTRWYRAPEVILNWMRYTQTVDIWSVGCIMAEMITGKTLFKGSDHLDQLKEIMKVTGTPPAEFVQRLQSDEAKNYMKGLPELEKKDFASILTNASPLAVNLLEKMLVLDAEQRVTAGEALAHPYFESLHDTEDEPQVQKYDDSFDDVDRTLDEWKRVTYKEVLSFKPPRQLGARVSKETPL

[12] = target: Tyrosine-protein kinase Blk (Homo sapiens) (UniProt P51451); assay: Inhibition of human recombinant BLK at 40 nM related to control ULK1
Tyrosine-protein kinase Blk (Homo sapiens), sequence (P51451 2-505 limits assumed): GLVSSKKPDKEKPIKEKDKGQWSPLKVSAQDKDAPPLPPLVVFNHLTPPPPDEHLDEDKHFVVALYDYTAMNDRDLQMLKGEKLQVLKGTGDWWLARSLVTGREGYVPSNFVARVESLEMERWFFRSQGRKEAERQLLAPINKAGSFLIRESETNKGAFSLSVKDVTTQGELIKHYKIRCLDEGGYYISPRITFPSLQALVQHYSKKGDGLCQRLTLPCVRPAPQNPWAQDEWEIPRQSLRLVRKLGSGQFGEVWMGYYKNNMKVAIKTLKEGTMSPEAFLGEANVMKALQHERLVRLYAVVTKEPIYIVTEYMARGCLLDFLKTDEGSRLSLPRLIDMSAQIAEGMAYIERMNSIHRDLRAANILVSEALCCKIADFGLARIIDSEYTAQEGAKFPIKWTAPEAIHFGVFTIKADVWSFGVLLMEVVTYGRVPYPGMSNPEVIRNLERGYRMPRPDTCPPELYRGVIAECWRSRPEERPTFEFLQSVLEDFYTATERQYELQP
Outline: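 Radiometric activity assays in a panel of 327 human recombinant kinases, each run in duplicate at one inhibitor concentration. Activity remaining is expressed as percent of vehicle control, and percent inhibition is calculated as 100% minus percent activity remaining.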

[13] = target: Ephrin type-A receptor 2 (Homo sapiens) (UniProt P29317); assay: Inhibition of human recombinant EphA2 at 40 nM in presence of ATP by radiometric assay relative to control
[14] = target: T2, Dual specificity mitogen-activated protein kinase kinase 6 (Homo sapiens) (UniProt P52564); assay: Inhibition of human recombinant MAP2K6 at 40 nM related to control ULK1
T2 sequence (whole entry): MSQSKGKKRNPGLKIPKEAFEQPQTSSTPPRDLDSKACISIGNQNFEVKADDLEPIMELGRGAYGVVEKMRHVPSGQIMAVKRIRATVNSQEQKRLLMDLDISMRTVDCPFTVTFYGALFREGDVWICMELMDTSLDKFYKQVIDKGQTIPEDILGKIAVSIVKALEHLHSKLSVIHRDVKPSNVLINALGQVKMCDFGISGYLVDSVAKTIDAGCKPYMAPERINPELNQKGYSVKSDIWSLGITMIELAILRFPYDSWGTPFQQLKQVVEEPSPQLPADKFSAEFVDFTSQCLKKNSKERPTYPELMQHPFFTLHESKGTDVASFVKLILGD

[15] = target: Serine/threonine-protein kinase 10 (Homo sapiens) (UniProt O94804); assay: Inhibition of human recombinant LOK at 40 nM related to control ULK1
U2OS = assay: cells; settings: Homo sapiens
[16] = target: T3, Protein kinase C zeta type (Homo sapiens) (UniProt Q05513); assay: Inhibition of human recombinant PKCz at 40 nM in presence of ATP by radiometric assay relative to control
T3 sequence (whole entry): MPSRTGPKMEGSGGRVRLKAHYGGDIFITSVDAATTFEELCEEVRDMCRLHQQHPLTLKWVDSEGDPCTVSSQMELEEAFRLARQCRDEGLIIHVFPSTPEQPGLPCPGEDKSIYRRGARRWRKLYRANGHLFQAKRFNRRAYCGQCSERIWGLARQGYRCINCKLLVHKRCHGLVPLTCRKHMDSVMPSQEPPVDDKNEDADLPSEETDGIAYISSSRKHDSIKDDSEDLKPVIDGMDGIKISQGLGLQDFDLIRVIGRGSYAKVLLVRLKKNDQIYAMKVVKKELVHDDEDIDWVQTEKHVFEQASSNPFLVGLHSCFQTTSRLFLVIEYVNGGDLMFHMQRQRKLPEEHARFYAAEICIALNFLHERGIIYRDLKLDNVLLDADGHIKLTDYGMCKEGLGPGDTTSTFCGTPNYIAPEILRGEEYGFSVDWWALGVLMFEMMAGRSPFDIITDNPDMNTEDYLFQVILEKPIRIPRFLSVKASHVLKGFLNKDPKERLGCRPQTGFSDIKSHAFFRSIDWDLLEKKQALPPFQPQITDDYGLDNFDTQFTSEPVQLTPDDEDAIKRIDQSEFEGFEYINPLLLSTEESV

inhibition [1]: 87% | fold change (FC) [2]: 0 | fold change (FC) [3]: 0.04 | fold change (FC) [4]: 0 | inhibition [5]: 3% | fold change (FC) [6]: 0.03 | inhibition [7]: 4%
Compound: CNC(=O)c1ccccc1Oc1nc(Nc2cc(OC)c(OC)c(OC)c2)ncc1Br

fold change (FC) [8]: 0.25 | fold change (FC) [9]: 0
Compound: CC(C)[C@H](NC(=O)c1cc(-c2cnn3cc(-c4ccc(OCCN5CCCCC5)cc4)cnc23)cs1)C(F)(F)F

fold change (FC) [10]: 0 | fold change (FC) [11]: 0 | fold change (FC) [12]: 0.23 | inhibition [13]: 2% | fold change (FC) [14]: 0 | fold change (FC) [15]: 0 | EC50 (U2OS): 700 nM | inhibition [16]: 0%
Compound: O=C(N[C@@H](C1CC1)C(F)(F)F)c1cc(-c2cnn3cc(-c4ccc(F)cc4)cnc23)cs1
